Fh CTSL1 inh = blocks F. hepatica cathepsin L1 in PFM18AAP counter-screen; AID 1906; 300,000 compounds, 0.49% hits; recombinant F. hepatica cathepsin L1, Z-Leu-Arg-MCA fluorescence; inhibition, % at 5.96 µM;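 active = inhibition above the mean of all tested compounds plus 3 SD, set per screening campaign, cut at about 17% in these data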
PP5 primary = inhibitors of human protein phosphatase 5 (PP5); 320,000 compounds, 0.18% hits; purified PP5c, OMFP substrate fluorescence; inhibition, % at 6.7 µM; P53041;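 active = inhibition above the campaign's mean inhibition across all tested compounds plus 3 SD, cut at about 9.5% in these data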
PP1 inh = counter-screen for PP5 inhibitors: inhibitors of human PP1-alpha. P62136. 320,000 compounds, 0.9% hits. purified PP1alpha, OMFP fluorescence. inhibition, % at 6.7 µM;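 active = inhibition above the mean inhibition of all tested compounds plus 3 SD, computed separately for each screening campaign, cut at about 15% in these data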
Target sequence (P62136 whole entry, looked up): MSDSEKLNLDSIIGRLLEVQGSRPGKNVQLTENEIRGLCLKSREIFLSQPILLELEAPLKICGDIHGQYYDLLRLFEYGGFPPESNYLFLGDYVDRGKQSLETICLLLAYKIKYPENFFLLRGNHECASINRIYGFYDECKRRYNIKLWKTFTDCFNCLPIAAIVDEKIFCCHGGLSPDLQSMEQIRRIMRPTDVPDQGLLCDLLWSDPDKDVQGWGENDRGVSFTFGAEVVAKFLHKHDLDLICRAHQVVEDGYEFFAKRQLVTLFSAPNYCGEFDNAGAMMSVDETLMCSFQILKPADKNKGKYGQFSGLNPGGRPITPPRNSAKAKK
NadD block = blocks S. aureus nicotinate mononucleotide adenylyltransferase. AID 602399. 360,000 compounds, 0.78% hits. purified NadD enzyme, colorimetric absorbance read-out. inhibition, % at 20 µM; in the data active = inhibition above about 26%
Myeloid diff 2 = myeloid differentiation induction; ER-HoxA9 myeloid progenitors, lysozyme-GFP differentiation, flow cytometry; calls only at 10 µM; 360,000 compounds, 1% hits;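 active = normalized GFP-positive differentiation at or above the plate's own cutoff, the solvent-only control mean plus 3 SD; inconclusive = no clear call, values can overlap the other calls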;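 also: cells exposed to compound for four days before flow analysis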
HCV core dimer = blocks dimerization of HCV core protein; TR-FRET GST/Flag-core106 dimerization, 1536-well; inhibition, % at 5 µM; 300,000 compounds, 0.33% hits; AID 1899;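 active = inhibition above the mean of all tested compounds plus 3 SD, set per screening campaign, cut at about 45% in these data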
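Test system: GST/Flag-tagged HCV core106 proteins; Medium: KF-containing HEPES buffer, pH 7.45, DTT, CHAPS, BSA; Times: compound-protein-antibody incubation 4 h at 22.5 °C; Detection: TR-FRET 671 and 617 nm emission; Benchmarks: wells lacking GST-core106 and wells with excess unlabelled core106.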
A number is an active result; - = inactive; ? = inconclusive; . = no result given; + = active, no number. A selection: hits, their analogues and other compounds. The true share with any hit is near 3.1%.

SMILES	Fh CTSL1 inh	PP5 primary	PP1 inh	NadD block	Myeloid diff 2	HCV core dimer
O=C(CSc1cc(Cl)ccc1Cl)NCC(=O)Nc1ccc(F)c(F)c1F	18	-	-	-	-	-
CC(C)(C)N1CC(OC(N)=O)C1	-	-	-	-	+	-
O=C(NCCCNCc1ccccc1)c1ccncc1	-	-	-	-	-	-
CCOC(=O)COc1nc2c(c(-c3ccco3)c1C#N)CCc1ccccc1-2	-	-	-	-	-	-
COCCCn1c(C)nc2c(c1=O)c1nc3ccccc3nc1n2CCc1ccccc1	-	-	-	-	+	-
CN1/C(=C\C(=O)CN2C(=O)NC3(CCCCCC3)C2=O)C(C)(C)c2ccccc21	-	-	-	-	+	-
C=CCn1c(SCC(=O)Nc2sc3c(c2C#N)CCC3)nnc1C1COc2ccccc2O1 (stereo not given)	-	-	-	-	-	47
O=C(CCl)N1c2ccccc2CCc2ccccc21	-	-	-	-	+	-
COc1cc(NC(=O)c2ccnc(N)c2)cc(C(=O)Nc2cccc(C(F)(F)F)c2)c1	-	-	-	-	-	-
Cc1cccc(N2C(N)=NC(N)=NC23CCCCC3)c1	-	-	-	-	+	-
CN(C(=O)c1ccc(NC(=O)Cc2ccc(NC(=O)C3CCN(C(=O)CCc4ccccc4)CC3)cc2)cc1)C1CCCC1	.	.	.	-	+	.
COc1ccccc1N1C(=O)N(C(C)=O)C2C1Nc1ccccc1N2C (stereo not given)	-	-	-	-	+	-
NCCCCCNC(=O)c1[nH]cnc1C(=O)N[C@@H](Cc1ccccc1)C(=O)OCc1ccccc1	.	.	.	-	-	.
CC(=O)Nc1ccc(/C=C/c2ccc3cccc([N+](=O)[O-])c3n2)cc1	-	-	-	-	+	-
Cc1ccc2nc3c(cc(C(=O)NCCN4CCOCC4)c(=N)n3CCCN3CCOCC3)c(=O)n2c1	-	-	-	-	.	-
Cc1[nH]c2ccccc2c1/C=C/c1cc[n+](C)cc1	.	.	.	-	+	.
O=C1/C(=N\S(=O)(=O)c2cccs2)C([n+]2ccccc2)=C([O-])c2ccccc21	25.5	-	-	-	-	-
CC(C)CC(=O)Nc1c2c(nn1-c1ccc(F)cc1)CS(=O)(=O)C2	-	-	-	-	-	-
CCOC(=O)CC1C(=O)NCCN1C(=O)c1ccc(Cl)c(Cl)c1 (stereo not given)	-	-	-	-	-	-
COC(=O)c1ccc(Cn2nnc3c(=O)[nH]c(C4CCN(S(=O)(=O)c5cc(C)ccc5C)CC4)nc32)cc1	-	-	16	-	-	-
CN1CCCNc2nc3ccccc3nc21	-	-	-	-	+	-
O=[N+]([O-])c1nn(-c2ccc(Cl)cc2)n(O)c1=NCc1ccncc1	18	-	-	-	-	-
CC(C)(C)c1ccc(C(=O)NCCC(=O)NNC(=O)COc2ccccc2F)cc1	.	.	.	-	-	.
Cc1c(NC(=O)Nc2cccs2)cccc1[N+](=O)[O-]	17	-	-	-	-	-
O=C(NCCC1=CCCCC1)C1CCC(=O)N(Cc2ccc(Cl)cc2)C1 (stereo not given)	-	-	-	-	+	-
SMILES	Fh CTSL1 inh	PP5 primary	PP1 inh	NadD block	Myeloid diff 2	HCV core dimer
CCOc1ccccc1/C=C/C(=O)NCC(=O)N1CCC(N(C)C2CCCCC2C)CC1 (stereo not given)	-	-	-	-	-	-
O=C(COC(=O)c1ccccc1Oc1ccccc1)NCc1ccco1	-	-	-	-	-	74
CCN(CC)c1ccc(/C=C2\SC(N)=NC2=O)cc1	.	.	.	-	+	.
CC(C)c1ccc(N(CC(=O)NCc2ccco2)C(=O)CCC(=O)Nc2nccs2)cc1	-	-	-	-	-	-
COc1cccc(CN(C)C(=O)[C@@H](NC(=O)c2ccc(C)cc2)C(C)C)c1	-	-	-	-	-	-
O=C(Cc1ccccc1)N1CCN(S(=O)(=O)c2cccc([N+](=O)[O-])c2)CC1	-	-	-	-	-	-
O=C(Cn1cnc2scc(-c3ccccc3)c2c1=O)NCc1ccco1	-	-	-	-	-	56
CCC(C)NC(=O)CN1C(=O)c2cccc3cccc1c23 (stereo not given)	.	.	.	-	-	.
COc1cc(C2CC(c3cccs3)=NN2C(=O)CCl)ccc1OC(F)F (stereo not given)	59	-	-	-	?	-
Cc1cccc(OCC(=O)N2CCN(c3nnc(-c4ccccc4)c4ccccc34)CC2)c1	-	-	-	-	-	-
O=C(COC(=O)/C=C/c1ccco1)NC1CCCCC1	.	-	-	-	-	.
C[C@@]12CCC3[C@@](CCC4[C@@]3(C)CCC[C@@]4(C)C(=O)N3CCOCC3)(CC1=O)C2 (stereo not given in full)	.	.	.	-	-	.
CCCCn1c(-c2nonc2NC(=O)c2ccccc2Cl)nc2ccccc21	.	.	.	-	+	.
O=C(CNS(=O)(=O)c1ccccc1)N/N=C/c1ccccc1[N+](=O)[O-]	-	-	-	-	-	-
COc1ccc(C2N(C(=O)C(F)(F)F)C(C)CN2S(=O)(=O)c2ccc(C)cc2)cc1 (stereo not given)	-	-	-	-	-	-
O=C1CCC(C(=O)N2CCCCO2)CN1Cc1ccc(Cl)cc1 (stereo not given)	-	-	-	-	-	-
Cc1ccc(CNC(=O)COC(=O)Cc2ccc(-c3ccccc3)cc2)cc1	-	-	16	-	-	-
C#CCSc1nnc(-c2cccc3ccccc23)o1	-	-	-	-	+	-
CC(=O)Nc1ccc(S(=O)(=O)Nc2nc3ccccc3nc2-n2ccc(=NC(=O)c3ccccc3)cc2)cc1	-	-	-	-	-	-
N#Cc1c(C(F)(F)F)cc(-c2ccco2)nc1SCc1ccccn1	-	-	-	-	+	-
COc1cccc(OCc2cc(C(=O)NC3CCOCC3)no2)c1	-	-	-	-	+	-
c1ccc(C(c2ccccc2)N2CCN(Cc3nnnn3C3CCCC3)CC2)cc1	-	-	-	-	-	-
CC(C)(C)N(Cc1ccccc1)C(=O)COC(=O)c1ccc2ccccc2n1	.	.	.	-	-	.
COc1cccc(C(O)c2nc(-c3ccccc3OC)cs2)c1 (stereo not given)	.	.	.	-	-	.
Cc1ccc(OC(=O)N2CCOCC2)cc1	-	-	-	-	-	-
O=C1C=C(Nc2ccc(O)cc2)C(=O)c2ccccc21	-	-	-	-	+	-
COc1cccc(-c2noc(Cn3nc(C(=O)O)c4ccccc4c3=O)n2)c1	-	-	-	-	-	-
